PHOSPHO1 block – inhibitors of human PHOSPHO1 phosphatase | Q8TCT1 | recombinant PHOSPHO1, absorbance phosphatase assay | inhibition, % at 13.3 µM | actives 1.1% (n = 290,000) | AID 1565; in the data active = inhibition above about 60%
TbMetRS inhib – blocks T. brucei methionyl-tRNA synthetase activity; purified T. brucei MetRS, ATP depletion, Kinase-Glo luminescence; inhibition, % at 11.9 µM; actives 0.4% (n = 360,000);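 active = inhibition above a per-plate cutoff of the control wells' mean inhibition plus 3 SD, cut at about 5.5% in these data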;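 note: 0% = DMSO wells median and 100% = median of wells with control inhibitor compound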
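Assay system: T. brucei methionyl-tRNA synthetase, purified | Medium: HEPES buffer with MgCl2, KCl, DTT, spermine, BSA, pyrophosphatase | Compound: 11.9 µM single point | Incubation: 15 min enzyme-compound preincubation, 2 h reaction, 10 min detection, 25 °C | Measured by: Kinase-Glo luciferase luminescence reporting remaining unconsumed ATP | Measure: % inhibition normalized to control-well medians | Replication: Singlicate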
APOBEC3G inh – APOBEC3G (human) deaminase inhibition; recombinant A3G, ssDNA deamination FAM/TAMRA fluorescence; inhibition, % at 20 µM; actives 0.28% (n = 330,000); AID 493012;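 active = inhibition of at least 40% at 20 µM, with no more than 30% in the related APOBEC3A deaminase screen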;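 note: plate controls were DMSO wells with A3G for no effect and wells lacking A3G enzyme for full effect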
A3A deaminase – human APOBEC3A DNA deaminase inhibition | recombinant A3A, FAM/TAMRA ssDNA deamination fluorescence | P31941 | actives 0.41% (n = 330,000) | inhibition, % at 20 µM;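 active = at least 40% inhibition at 20 µM here, with at most 30% in a related deaminase screen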;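 note: plate controls were A3A with DMSO for no effect and wells lacking A3A enzyme for full effect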
pCIP destab – p/CIP protein destabilization; Q05BA5; F442A p/CIP-EGFP cells, EGFP fluorescence, 16 h; decrease of EGFP signal, % at 10 µM; actives 0.01% (n = 290,000); AID 1984;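 active = EGFP signal decrease of at least 30% at 10 µM or well 3 SD below plate mean, unless failing retest; inactive = the rest, including hits failing retest or dose response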
Target sequence (Q05BA5 1-1403): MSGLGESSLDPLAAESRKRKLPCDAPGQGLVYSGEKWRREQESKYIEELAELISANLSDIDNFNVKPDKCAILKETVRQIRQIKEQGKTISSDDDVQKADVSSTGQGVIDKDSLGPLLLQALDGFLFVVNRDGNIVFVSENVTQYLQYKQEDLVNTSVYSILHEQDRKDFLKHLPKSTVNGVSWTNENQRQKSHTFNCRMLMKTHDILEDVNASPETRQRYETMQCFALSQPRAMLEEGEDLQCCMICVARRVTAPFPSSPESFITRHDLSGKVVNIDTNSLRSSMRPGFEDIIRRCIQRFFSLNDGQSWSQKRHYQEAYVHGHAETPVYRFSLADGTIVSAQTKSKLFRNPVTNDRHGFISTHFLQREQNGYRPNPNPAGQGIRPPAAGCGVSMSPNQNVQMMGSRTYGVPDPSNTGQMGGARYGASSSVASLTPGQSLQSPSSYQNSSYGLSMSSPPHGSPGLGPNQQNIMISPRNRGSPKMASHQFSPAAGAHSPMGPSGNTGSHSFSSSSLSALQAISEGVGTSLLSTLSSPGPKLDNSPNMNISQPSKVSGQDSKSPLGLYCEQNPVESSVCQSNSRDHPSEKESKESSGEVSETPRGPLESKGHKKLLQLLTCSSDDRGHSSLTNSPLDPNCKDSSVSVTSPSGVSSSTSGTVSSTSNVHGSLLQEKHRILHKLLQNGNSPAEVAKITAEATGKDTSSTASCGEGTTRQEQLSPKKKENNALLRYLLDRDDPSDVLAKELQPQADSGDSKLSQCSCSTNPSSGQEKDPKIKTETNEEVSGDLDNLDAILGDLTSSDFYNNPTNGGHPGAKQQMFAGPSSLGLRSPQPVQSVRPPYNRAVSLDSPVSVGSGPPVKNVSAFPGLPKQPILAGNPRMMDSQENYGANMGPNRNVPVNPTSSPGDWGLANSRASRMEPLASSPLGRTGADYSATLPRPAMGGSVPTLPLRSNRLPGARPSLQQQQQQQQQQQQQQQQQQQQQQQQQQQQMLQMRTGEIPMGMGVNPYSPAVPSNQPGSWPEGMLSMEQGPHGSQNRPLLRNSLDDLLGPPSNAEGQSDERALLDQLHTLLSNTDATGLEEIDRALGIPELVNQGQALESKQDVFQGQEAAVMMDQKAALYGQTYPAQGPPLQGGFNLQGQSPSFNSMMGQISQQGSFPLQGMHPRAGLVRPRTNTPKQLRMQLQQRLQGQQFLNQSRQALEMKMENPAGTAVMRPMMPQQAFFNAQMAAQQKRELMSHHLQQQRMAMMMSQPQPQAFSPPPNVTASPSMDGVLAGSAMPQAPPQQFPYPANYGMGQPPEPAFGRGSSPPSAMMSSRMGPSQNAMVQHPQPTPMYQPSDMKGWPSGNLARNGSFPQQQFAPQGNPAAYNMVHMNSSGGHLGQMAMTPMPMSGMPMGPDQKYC
A3G conf – confirmation of human APOBEC3G DNA deaminase inhibitors; recombinant A3G ssDNA deaminase, UDG/FAM-TAMRA fluorescence; shares compounds with APOBEC3G inh; inhibition, % at 20 µM; actives 72% (n = 890); AID 493152;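 active = inhibition reaching a set limit in any replicate at 20 µM, the limit being 80% of the first screen's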
UDG A3G counter – inhibits E. coli UDG, flagging false APOBEC3G inhibitors; 710 tested, under 10 active; UDG counterscreen, FAM/TAMRA oligo fluorescence; AID 504715; shares compounds with APOBEC3G inh; inhibition, % at 20 µM;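 active = compounds giving 40% or more inhibition at 20 µM in any one of the three replicates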;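 note: plate controls were DMSO wells with UDG and oligo for no effect and DMSO wells lacking both for full effect; inhibitors lower the FAM signal released by uracil excision and alkaline cleavage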
The depositor's hits bear a star; x = no result shown. Sampled rows, rich in hits. Any-hit rate of the full collection: about 1.8%.

SMILES	PHOSPHO1 block	TbMetRS inhib	APOBEC3G inh	A3A deaminase	pCIP destab	A3G conf	UDG A3G counter
CCOc1ccc(CN2CCNC(=O)C2CC(=O)NCc2csc(C)n2)cc1 (stereo not given)	2	0	-1	-4	-6	x	x
Cc1cccc(-n2c(-c3ccco3)n[nH]c2=S)c1	4	0	54*	-2	0	60*	-4
Cc1cc(C(=O)O)ccc1-n1c(C)cc(C=C2C(=O)c3ccccc3C2=O)c1C	-8	1	51*	8	8	11	x
COc1ccc(C)cc1-n1nnnc1SC(C)C(=O)NC1CCCC1 (stereo not given)	x	0	-4	-1	x	x	x
S=C(Nc1ccc(Br)cc1Cl)NN1CCOCC1	43	-1	61*	1	-1	3	x
Cc1ccc(/C=N/NC(=O)c2ccc(Br)o2)s1	-2	-1	59*	-1	3	-3	2
CCOCC(=O)Nc1nnc(COc2ccc(Cl)cc2)s1	95*	-1	41*	2	7	20*	-3
COc1ccc(/C=C/C(=O)NNc2c(F)c(F)cc(F)c2F)cc1OC	17	-1	60*	0	2	4	-4
COc1ccc(S(=O)(=O)N(CC(=O)NCc2cccnc2)C2CCCCC2)cc1OC	51	0	2	11	-12	x	x
O=C(NNc1ccc(O)cc1)c1ccc(Br)cc1	38	0	53*	-3	1	19	-2
Cc1cc(-c2n[nH]c(=S)n2/N=C/c2ccccc2[N+](=O)[O-])n[nH]1	-17	-1	61*	-5	2	82*	-2
O=C(O)c1cccc(-n2sc3ccccc3c2=O)c1	x	0	83*	-1	x	91*	-2
Cc1nc2[nH]c(=S)[nH]c2cc1Br	101*	-1	47*	-2	3	82*	2
S=c1[nH]nc(-c2cccs2)n1C1CCCCC1	-40	0	45*	-8	-16	83*	-3
C=C(C)CSc1nnc([C@@H]2CCCN2C(=O)OC(C)(C)C)o1	9	0	-3	-2	-14	x	x
Cc1cc(-c2nsc(=O)o2)c(S(C)(=O)=O)s1	69*	-1	66*	3	-2	69*	x
N/C(=N\S(=O)(=O)c1ccccc1)c1ccc([N+](=O)[O-])cc1	13	1	-5	-1	-20	x	x
CC1CCC2(CC1)NC(=S)N(c1ccccc1)N2 (stereo not given)	100*	0	61*	0	-1	23*	3
Cc1ccc(C(=O)c2c(NC(=O)CSc3nnc(N)s3)sc3c2CCCC3)cc1	-12	-1	45*	0	-10	-3	x
C=CCSC1=N/C(=C\c2sccc2C)C(=O)S1	44	-1	-3	-2	-6	x	x
O=C(NCCCN1CCOCC1)c1ccc(CNS(=O)(=O)c2ccc(F)cc2)cc1	18	-1	-7	-6	-4	x	x
CCOCCCNC(=O)CN1N=C(c2ccc(C)cc2)CCC1=O	6	-1	-7	-6	4	x	x
CCSc1nccc(-c2nn(-c3ccc(C)cc3)ccc2=O)n1	10	0	-2	-1	5	x	x
CCOc1ccc(Cl)cc1-c1cc(C(=O)NC(C)C)[nH]n1	x	-1	x	x	x	x	x
CCC(=O)N1CCN(c2ccc(Cl)cc2NC(=S)NC(=O)c2ccco2)CC1	25	0	-7	-8	-12	x	x
SMILES	PHOSPHO1 block	TbMetRS inhib	APOBEC3G inh	A3A deaminase	pCIP destab	A3G conf	UDG A3G counter
CC(/C=N/n1c(-c2cc(C)[nH]n2)n[nH]c1=S)=C\c1ccco1	36	-1	61*	6	2	73*	2
Cc1cc(C)c(NC(=O)c2ccc(CNS(=O)(=O)c3cc(C(F)(F)F)ccc3Cl)cc2)c(C)c1	-1	-1	-7	-4	-11	x	x
O=S(=O)(c1ccc2c(c1)OCCO2)N1CCN(Cc2ccc3c(c2)OCO3)CC1	10	-1	-3	-1	4	x	x
Cn1cc([N+](=O)[O-])c(C(=O)N(Cc2ccccc2)Cc2ccccc2)n1	-4	0	-1	4	5	x	x
O=c1c2ccccc2sn1-c1ccc(S(=O)(=O)N2CCCC2)cc1	-18	0	78*	4	-11	83*	x
O=C1NC2(CCCCC2)NN1c1ccccc1	-3	0	-3	2	4	x	x
